Test results published in ChEMBL document CHEMBL3856282, “Design and synthesis of purine analogues as highly specific ligands for FcyB, a ubiquitous fungal nucleobase transporter” (Bioorg Med Chem, 2016).
Activity calls are given as the source filed them. No cut-off for these calls is given here.

Experiments:
Aspergillus nidulans [1] = test: Inhibition of Aspergillus nidulans FcyB expressed in germinating conidiospores of UapA, UapC, AzgA, FurD, FurA, FcyB, CntA transporter deficient Aspergillus nidulans assessed as suppression of [2,8 3H]-hypoxanthine uptake at 0.5 mM after 1 min by scintillation counting method
How it was run: (§1)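 Competition uptake in germinating conidiospores of a Δ7 strain carrying single-copy fcyB driven by the uapA promoter, selected by pabA1 complementation. 0.5 μM ³H-substrate (adenine for line 1, hypoxanthine for line 3) was added together with a 1000-fold excess (500 μM) of analogue. Uptake was stopped after 1 min by freezing, immediate centrifugation and washing. Three experiments, each in triplicate.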

Aspergillus nidulans [2] = test: Inhibition of Aspergillus nidulans FcyB expressed in germinating conidiospores of UapA, UapC, AzgA, FurD, FurA, FcyB, CntA transporter deficient Aspergillus nidulans assessed as [2,8 3H]-adenine uptake at 0.5 mM after 1 min by scintillation counting method relative to control; parameters: scale not given: the % may be the effect or the level left; how it was run: as §1
[3] = Inhibition of Aspergillus nidulans FcyB expressed in germinating conidiospores of UapA, UapC, AzgA, FurD, FurA, FcyB, CntA transporter deficient Aspergillus nidulans assessed as suppression of [2,8 3H]-adenine uptake after 1 min by scintillation counting method
How it was run: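 In germinating conidiospores of a Δ7 strain expressing only FcyB (uapA promoter), 0.5 μM ³H-adenine uptake was measured over 1 min against varying analogue concentrations. Ki was derived from IC50 by Cheng–Prusoff, Ki = IC50/(1+[S]/Km), with [S] as the fixed radiolabelled substrate concentration. Values are averages of at least three independent experiments with three replicates per concentration point.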

SMILES | inhibition (Aspergillus nidulans [1]) | Activity (Aspergillus nidulans [2]) [%] | Ki [3] [µM]
CN1CCN(c2nccc3c2ncn3C2CCCC2)CC1 | Active | < 10 | 38
CN(C)CCNc1nccc2c1ncn2C1CCCC1 | Active | < 10 | 95
CC(C)n1cnc2c(NCc3ccccc3)nccc21 | Active | < 10 | 5
Nc1nccc2c1ncn2C1CCCC1 | Active | < 10 | 18
c1ccc(CNc2nccc3c2ncn3C2CCCC2)cc1 | Active | < 10 | 21
CC(C)n1cnc2c(NCCN(C)C)nccc21 | Active | < 10 | 72
